Calls of active or inactive are those of the source. The rule behind the calls is not given here.
What was measured:
Calvarial osteoblast [1] = assay: Cytotoxicity against rat calvarial osteoblasts at 100 uM after 48 hrs by MTT assay; type: cell-based
In short: (§1)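 Primary osteoblasts from calvaria of 1–2-day-old rat pups, released by sequential dispase/collagenase P digestion and grown in α-MEM with 10% FCS to 70–80% confluence. Seeded at 2000 cells/well and treated with 1 pM to 100 µM for 48 h in differentiation medium (10 mM β-glycerophosphate, 50 µg/mL ascorbic acid). Viability read by MTT against untreated control; n=8, mean ± SEM.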

Calvarial osteoblast [2] = assay: Cytotoxicity against rat calvarial osteoblasts at 0.000001 uM to 1 uM after 48 hrs by MTT assay; type: cell-based; conditions: 1 pM; in short: as §1
Calvarial osteoblast [3] = assay: Anabolic activity in rat calvarial osteoblasts assessed as induction of alkaline phosphatase activity at 1 pM after 48 hrs in presence of beta-glycerophosphate and ascorbic acid by p-nitrophenyl phosphate substrate based assay (reference value: 1 to 1.21); type: functional
Calvarial osteoblast [4] = assay: Upregulation of Col1 mRNA levels in rat calvarial osteoblasts at 100 pM after 48 hrs by qRT-PCR analysis relative to control; type: functional
In short: (§2)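 Rat pup calvarial osteoblasts were treated for 48 h with compound. Total RNA was extracted with TRIzol and checked by A260 and A260/A280. qRT-PCR used 45 cycles (94 °C, 62 °C, 72 °C steps) and was normalised to GAPDH. Fold change is over untreated cells; n=5, mean ± SEM.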

Rattus norvegicus [5] = assay: Upregulation of Runx2 mRNA in rat pup calvarial tissue at >10 mg/kg/day administered subcutaneously for 3 consecutive days by qRT-PCR analysis; type: functional, organism-based
In short: (§3)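 Rat pups received subcutaneous injections at the calvarial skull site of 0.1, 0.5, 1.0, 5.0, 10 or 20 mg·kg⁻¹·day⁻¹, or normal-saline vehicle, for 3 consecutive days. Calvaria were then collected, RNA was isolated with TRIzol, and Runx2 and Bmp2 were measured by qRT-PCR; n=5, mean ± SEM.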

Calvarial osteoblast [6] = assay: Upregulation of Osx mRNA levels in rat calvarial osteoblasts at 100 pM after 48 hrs by qRT-PCR analysis relative to control; type: functional; in short: as §2
Rattus norvegicus [7] = assay: Upregulation of Runx2 mRNA in rat pup calvarial tissue at 1 to 10 mg/kg/day administered subcutaneously for 3 consecutive days by qRT-PCR analysis; type: functional, organism-based; in short: as §3
Calvarial osteoblast [8] = assay: Anabolic activity in rat calvarial osteoblasts assessed as induction of alkaline phosphatase activity at 100 uM after 48 hrs in presence of beta-glycerophosphate and ascorbic acid by p-nitrophenyl phosphate substrate based assay (reference value: 1 to 1.21); type: functional
Rattus norvegicus [9] = assay: Upregulation of Bmp2 mRNA in rat pup calvarial tissue at >10 mg/kg/day administered subcutaneously for 3 consecutive days by qRT-PCR analysis; type: functional, organism-based; in short: as §3
Rattus norvegicus [10] = assay: Osteogenic activity in Sprague-Dawley rat drill-hole fracture model assessed as enhanced callus regeneration of femur bone at 10 mg/kg/day by calcein labeling based confocal microscopic method; type: functional
In short: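 Drill-hole femur defect in female Sprague-Dawley rats with oral dosing at 10 mg·kg⁻¹·day⁻¹ for 14 days. Calcein (20 mg/kg i.p.) was given 2 days before autopsy. Acrylic-embedded 50 µm bone sections were imaged by confocal microscopy, and mean calcein intensity per pixel was quantified at the defect; n=6/group.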

Calvarial osteoblast [11] = assay: Upregulation of Bmp2 mRNA levels in rat calvarial osteoblasts at 100 pM after 48 hrs by qRT-PCR analysis relative to control; type: functional; in short: as §2
Calvarial osteoblast [12] = assay: Anabolic activity in rat calvarial osteoblasts assessed as induction of alkaline phosphatase activity after 48 hrs in presence of beta-glycerophosphate and ascorbic acid by p-nitrophenyl phosphate substrate based assay; type: functional, cell-based
Calvarial osteoblast [13] = assay: Upregulation of ALP mRNA levels in rat calvarial osteoblasts at 100 pM after 48 hrs by qRT-PCR analysis relative to control; type: functional; in short: as §2
Calvarial osteoblast [14] = assay: Upregulation of Col1 mRNA levels in rat calvarial osteoblasts at 10 nM after 48 hrs by qRT-PCR analysis relative to control; type: functional; in short: as §2
Calvarial osteoblast [15] = assay: Upregulation of BMP2 expression levels in rat calvarial osteoblasts at 100 pM after 48 hrs by Western blot analysis; type: functional, cell-based
Calvarial osteoblast [16] = assay: Upregulation of Runx2 mRNA levels in rat calvarial osteoblasts at 100 pM after 48 hrs by qRT-PCR analysis relative to control; type: functional; in short: as §2
Rattus norvegicus [17] = assay: Upregulation of Bmp2 mRNA in rat pup calvarial tissue at 1 to 10 mg/kg/day administered subcutaneously for 3 consecutive days by qRT-PCR analysis; type: functional, organism-based; in short: as §3
Rattus norvegicus [18] = assay: Hepatotoxicity in Sprague-Dawley rat drill-hole fracture model assessed as morphological alterations at 10 mg/kg, po qd for 14 days by haematoxylin and eosin staining-based microscopic analysis; type: toxicity, organism-based; conditions: in vivo, 336 h
In short: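 From the next day they were dosed orally for 14 days, 6 per group, with vehicle gum acacia in water. Livers were collected at the end, cut into 5 µm paraffin sections, dewaxed, stained with H&E and examined by light microscopy.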

Rattus norvegicus [19] = assay: Osteogenic activity in Sprague-Dawley rat drill-hole fracture model assessed as increase in trabecular number at 10 mg/kg/day for 14 consecutive days by micro CT-scan analysis; type: functional, organism-based
In short: (§4)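 Adult female Sprague-Dawley rats (200 ± 20 g, 12 weeks) under ketamine/xylazine anaesthesia received a 0.8 mm drill-hole defect in the femoral diaphysis, 2 cm above the knee. Dosing was oral at 10 mg·kg⁻¹·day⁻¹, or gum acacia vehicle, for 14 days starting the next day. The defect was scanned by micro-CT at 18 µm voxel and 70 kV; n=6/group.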

Rattus norvegicus [20] = assay: Osteogenic activity in Sprague-Dawley rat drill-hole fracture model assessed as increase in trabecular thickness at 10 mg/kg/day for 14 consecutive days by micro CT-scan analysis; type: functional, organism-based; in short: as §4
Rattus norvegicus [21] = assay: Osteogenic activity in Sprague-Dawley rat drill-hole fracture model assessed as enhanced callus regeneration of femur bone at 10 mg/kg/day by H and E staining-based analysis; type: functional, organism-based
In short: (§5)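 Drill-hole femur defect in female Sprague-Dawley rats with oral dosing at 10 mg·kg⁻¹·day⁻¹ or gum acacia vehicle for 14 days. Bones were decalcified in EDTA and the callus at the defect site was stained with H&E; n=6/group.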

Calvarial osteoblast [22] = assay: Upregulation of Runx2 mRNA levels in rat calvarial osteoblasts at 10 nM after 48 hrs by qRT-PCR analysis relative to control; type: functional; in short: as §2
Calvarial osteoblast [23] = assay: Anabolic activity in rat calvarial osteoblasts assessed as induction of alkaline phosphatase activity at 10 nM after 48 hrs in presence of beta-glycerophosphate and ascorbic acid by p-nitrophenyl phosphate substrate based assay (reference value: 1 to 1.21); type: functional
Calvarial osteoblast [24] = assay: Upregulation of Bmp2 mRNA levels in rat calvarial osteoblasts at 10 nM after 48 hrs by qRT-PCR analysis relative to control; type: functional; in short: as §2
Calvarial osteoblast [25] = assay: Upregulation of Bmp2 expression levels in rat calvarial osteoblasts at 100 pM after 48 hrs by ELISA; type: functional, cell-based
In short: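 Calvarial osteoblasts were seeded at 5×10^3 cells/well and treated 48 h at 100 pM in α-MEM with 1% charcoal-stripped FCS. BMP2 in the culture supernatant was measured by sandwich ELISA, with OD read at 450 nm.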

Rattus norvegicus [26] = assay: Osteogenic activity in Sprague-Dawley rat drill-hole fracture model assessed as increase in connection density at 10 mg/kg/day for 14 consecutive days by micro CT-scan analysis; type: functional, organism-based; in short: as §4
Calvarial osteoblast [27] = assay: Anabolic activity in rat calvarial osteoblasts assessed as induction of alkaline phosphatase activity at 1 uM after 48 hrs in presence of beta-glycerophosphate and ascorbic acid by p-nitrophenyl phosphate substrate based assay (reference value: 1 to 1.21); type: functional
Rattus norvegicus [28] = assay: Osteogenic activity in Sprague-Dawley rat drill-hole fracture model assessed as increase in Bmp2 expression levels at 10 mg/kg/day by qRT-PCR analysis; type: functional, organism-based
Calvarial osteoblast [29] = assay: Induction of mineralization in rat calvarial osteoblasts at 0.1 nM to 10 nM after 21 days by Alizarin-red dye based assay; type: functional, cell-based
In short: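 Rat pup calvarial osteoblasts were seeded at 1×10^4 cells/well in differentiation medium with compound. Medium was changed every other day for 21 days. Cells were fixed in 4% paraformaldehyde and stained with 40 mM Alizarin red (pH 4.5). Stain was extracted with 10% acetic acid, heated to 85 °C, and neutralised with NH4OH. Absorbance was read at 405 nm.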

Calvarial osteoblast [30] = assay: Upregulation of RUNX2 expression levels in rat calvarial osteoblasts at 100 pM after 48 hrs by Western blot analysis; type: functional, cell-based
Calvarial osteoblast [31] = assay: Upregulation of COL1 expression levels in rat calvarial osteoblasts at 100 pM after 48 hrs by Western blot analysis; type: functional, cell-based
Rattus norvegicus [32] = assay: Osteogenic activity in Sprague-Dawley rat drill-hole fracture model assessed as increase in mineral deposition at 10 mg/kg/day by calcein labeling-based confocal microscopy analysis
Calvarial osteoblast [33] = assay: Anabolic activity in rat calvarial osteoblasts assessed as induction of alkaline phosphatase activity at 100 pM after 48 hrs in presence of beta-glycerophosphate and ascorbic acid by p-nitrophenyl phosphate substrate based assay (reference value: 1 to 1.21); type: functional
Rattus norvegicus [34] = assay: Osteogenic activity in Sprague-Dawley rat drill-hole fracture model assessed as increase in bone volume/trabecular volume at 10 mg/kg/day for 14 consecutive days by micro CT-scan analysis; type: functional, organism-based; in short: as §4
Rattus norvegicus [35] = assay: Osteogenic activity in Sprague-Dawley rat drill-hole fracture model assessed as bone formation at 10 mg/kg/day by H and E staining-based analysis relative to control; type: functional, organism-based; in short: as §5

CCOC(=O)C1=C(C)NC2=C(C(=O)CCC2)C1c1cc(C(C)CC)c2oc(C(=O)c3ccc(C)cc3)cc2c1 (stereo not given)
Activity (Calvarial osteoblast [1]): Toxic
Activity (Calvarial osteoblast [2]): Non-Toxic
OD (Calvarial osteoblast [3]): 1.14
fold change (FC) (Calvarial osteoblast [4]): 5
Activity (Rattus norvegicus [5]): inactive
fold change (FC) (Calvarial osteoblast [6]): 3.7
Activity (Rattus norvegicus [7]): Active
OD (Calvarial osteoblast [8]): 0.36
Activity (Rattus norvegicus [9]): inactive
Activity (Rattus norvegicus [10]): 40%
fold change (FC) (Calvarial osteoblast [11]): 4.5
EC50 (Calvarial osteoblast [12]): 0.1 nM
fold change (FC) (Calvarial osteoblast [13]): 4.5
fold change (FC) (Calvarial osteoblast [14]): 3.7
Activity (Calvarial osteoblast [15]): Active
fold change (FC) (Calvarial osteoblast [16]): 3.9
Activity (Rattus norvegicus [17]): Active
Activity (Rattus norvegicus [18]): Non-Toxic
Activity (Rattus norvegicus [19]): Active
Activity (Rattus norvegicus [20]): Active
Activity (Rattus norvegicus [21]): Active
fold change (FC) (Calvarial osteoblast [22]): 3.4
OD (Calvarial osteoblast [23]): 1.19
fold change (FC) (Calvarial osteoblast [24]): 3.1
Activity (Calvarial osteoblast [25]): Active
Activity (Rattus norvegicus [26]): Active
OD (Calvarial osteoblast [27]): 1.16
Activity (Rattus norvegicus [28]): Active
Activity (Calvarial osteoblast [29]): Active
Activity (Calvarial osteoblast [30]): Active
Activity (Calvarial osteoblast [31]): Active
Activity (Rattus norvegicus [32]): Active
OD (Calvarial osteoblast [33]): 1.32
Activity (Rattus norvegicus [34]): Active
Activity (Rattus norvegicus [35]): Active
